Here are results for one compound from ChEMBL document CHEMBL4052637, “Discovery and Characterization of R/S-N-3-Cyanophenyl-N'-(6-tert-butoxycarbonylamino-3,4-dihydro-2,2-dimethyl-2H-1-benzopyran-4-yl)urea, a New Histone Deacetylase Class III Inhibitor Exerting Antiproliferative Activity against Cancer Cell Lines” (J Med Chem, 2017).

For experiment [1], the target named is T1, NAD-dependent protein deacetylase sirtuin-1 (Homo sapiens, UniProt Q96EB6).
T1 sequence (Q96EB6 whole entry): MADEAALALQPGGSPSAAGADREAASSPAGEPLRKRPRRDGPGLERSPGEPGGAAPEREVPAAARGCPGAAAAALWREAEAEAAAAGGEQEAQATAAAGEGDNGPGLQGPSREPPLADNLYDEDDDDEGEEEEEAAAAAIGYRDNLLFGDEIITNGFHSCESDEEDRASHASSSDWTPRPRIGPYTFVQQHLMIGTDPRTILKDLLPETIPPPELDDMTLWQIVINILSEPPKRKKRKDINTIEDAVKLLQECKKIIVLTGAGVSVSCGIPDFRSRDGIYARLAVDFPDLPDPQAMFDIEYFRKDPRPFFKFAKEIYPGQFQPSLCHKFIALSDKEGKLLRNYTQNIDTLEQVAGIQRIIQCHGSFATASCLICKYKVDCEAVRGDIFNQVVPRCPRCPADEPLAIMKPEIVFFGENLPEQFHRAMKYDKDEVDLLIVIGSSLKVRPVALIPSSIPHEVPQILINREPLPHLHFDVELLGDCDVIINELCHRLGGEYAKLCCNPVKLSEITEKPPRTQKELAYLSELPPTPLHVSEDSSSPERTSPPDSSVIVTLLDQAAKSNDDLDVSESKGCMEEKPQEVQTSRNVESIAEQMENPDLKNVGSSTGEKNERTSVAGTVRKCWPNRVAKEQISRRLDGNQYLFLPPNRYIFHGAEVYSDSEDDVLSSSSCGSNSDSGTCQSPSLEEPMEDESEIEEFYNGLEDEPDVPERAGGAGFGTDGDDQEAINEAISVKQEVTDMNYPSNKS
Nature of the experiment: Inhibition of N-terminal His-tagged recombinant human SIRT-1 expressed in Escherichia coli using Fluor-de-Lys-SIRT1 as substrate after 15 mins by fluorescence assay.

Experiment [2] addresses Histone deacetylase 11 (Homo sapiens) (UniProt Q96DB2). Description: Inhibition of N-terminal His-tagged recombinant human HDAC11 expressed in baculovirus infected insect Sf9 cells at 0.1 to 100 uM using Fluor-de-Lys-SIRT1 as substrate after 15 mins by fluorescence assay.
For experiment [3], the target named is T2, NAD-dependent protein deacetylase sirtuin-2 (Homo sapiens) (UniProt Q8IXJ6).
T2 sequence (whole entry): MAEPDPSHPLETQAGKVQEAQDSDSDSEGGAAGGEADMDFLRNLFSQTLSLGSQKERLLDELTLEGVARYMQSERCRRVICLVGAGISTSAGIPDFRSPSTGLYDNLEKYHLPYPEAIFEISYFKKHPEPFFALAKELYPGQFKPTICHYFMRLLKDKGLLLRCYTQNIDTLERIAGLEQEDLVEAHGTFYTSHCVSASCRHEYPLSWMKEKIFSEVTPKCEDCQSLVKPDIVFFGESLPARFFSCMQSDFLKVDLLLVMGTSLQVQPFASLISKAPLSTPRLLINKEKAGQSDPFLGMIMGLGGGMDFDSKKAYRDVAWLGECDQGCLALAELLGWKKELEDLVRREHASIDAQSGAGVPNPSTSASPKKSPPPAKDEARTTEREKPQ
Description: Inhibition of SIRT2 in human Hs683 cells assessed as increase of alpha-tubulin acetylation after 8 hrs by Western blotting method. It is filed as cell-based. In general terms: Immunoblotting shows a protein as a band on a membrane.

The subject of experiment [4] is Hs 683. Description: Induction of senescence in human Hs683 cells at 5 uM after 6 days by beta-galactosidase assay (reference value: 0.2%). The class given is functional. The method, boiled down: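 Cells were kept 6 days in medium containing 5 μM compound or DMSO vehicle, then stained for senescence-associated β-galactosidase activity. Blue-stained cells were counted and expressed as a percentage of total cells counted. Two independent experiments.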

Another experiment concerns A2780cis. Nature of the experiment: Antiproliferative activity against human A2780cis cells after 72 hrs by MTT assay. It is filed as functional, cell-based. The method, boiled down: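 MTT assay: cells in RPMI 1640 with 10% heat-inactivated FCS at 37 °C and 5% CO2 were seeded 24 h before treatment. They were exposed 72 h to compound at 0.01–100 μM, with DMSO as solvent.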
A general note: Tetrazolium assays rely on reduction of a dye to a coloured formazan, in cell work by metabolically active cells.

In experiment [5] the target is T3, NAD-dependent protein deacetylase sirtuin-1 (Homo sapiens) (UniProt Q96EB6).
T3 sequence (whole entry): T1 sequence (Q96EB6 whole entry)
Nature of the experiment: Inhibition of SIRT1 in human U373 cells assessed as increase of histone H4 acetylation at 10 uM after 8 hrs by Western blotting method relative to control. The class given is cell-based.

Experiment [6] concerns the target T3, NAD-dependent protein deacetylase sirtuin-1 (Homo sapiens). Nature of the experiment: Inhibition of SIRT1 in human Hs683 cells assessed as increase of histone H4 acetylation at 5 uM after 8 hrs by Western blotting method relative to control. It is filed as cell-based.
The target in experiment [7] is T2, NAD-dependent protein deacetylase sirtuin-2 (Homo sapiens). Nature of the experiment: Inhibition of SIRT2 in human Hs683 cells assessed as increase of alpha-tubulin acetylation at 10 uM after 8 hrs by Western blotting method relative to control. It is filed as cell-based.
The nature of experiment [8]: Potency index, ratio of AGK2 IC50 to test compound IC50 for human U373 cells. The class given is functional, U-373MG ATCC.
For experiment [9], the system named is Hs 683. Nature of the experiment: Antitumor activity against CM-Dil fluorescent dye labeled human Hs683 cells xenografted in zebrafish embryo at 10 uM preincubated with tumor for 36 hrs followed by tumor implantation in zebra fish yolk sac measured after 72 hrs by fluorescence microscopy. The class given is functional, cell-based. The method, boiled down:
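Cells were pretreated in vitro at 5 or 10 μM for 30 or 36 h and labeled with CM-DiI 2 h before injection. Then 100–200 cells were injected into the yolk sac of wild-type zebrafish 48 h post-fertilization, anesthetized in 0.02% tricaine. Embryos were kept 72 h at 28.5 °C in Danieau solution with 0.003% phenylthiourea, and fluorescence was quantified in eight fish per condition.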
For orientation: A xenograft is tissue or cells of one species grown in another, often human tumour cells in immunodeficient mice.

In the next experiment the test system is HL-60(TB). Nature of the experiment: Growth inhibition of human HL-60(TB) cells after 48 hrs by SRB assay. The class given is functional. Particulars: HL-60, 48 h.
Another experiment concerns NCI-H226. Nature of the experiment: Growth inhibition of human NCI-H226 cells after 48 hrs by SRB assay. It is filed as functional. Particulars: NCI-H226, 48 h.
The next experiment concerns NCI-H460. Nature of the experiment: Growth inhibition of human NCI-H460 cells after 48 hrs by SRB assay. Particulars: NCI-H460, 48 h. The class given is functional.
The next experiment deals with KM12. Nature of the experiment: Growth inhibition of human KM12 cells after 48 hrs by SRB assay. The class given is functional. Particulars: KM12, 48 h.
For another experiment, the system named is SNB-19. Nature of the experiment: Growth inhibition of human SNB19 cells after 48 hrs by SRB assay. The class given is functional. Particulars: SNB-19, 48 h.
The test system of the next experiment is M14. Nature of the experiment: Growth inhibition of human M14 cells after 48 hrs by SRB assay. It is filed as functional. Particulars: M14, 48 h.
The test system of a further experiment is MDA-MB-435. Nature of the experiment: Growth inhibition of human MDA-MB-435 cells after 48 hrs by SRB assay. It is filed as functional. Particulars: MDA-MB-435, 48 h.
A further experiment has as its system SK-MEL-5. Nature of the experiment: Growth inhibition of human SK-MEL-5 cells after 48 hrs by SRB assay. The class given is functional. Particulars: SK-MEL-5, 48 h.
The test system of a further experiment is OVCAR-4. Nature of the experiment: Growth inhibition of human OVCAR4 cells after 48 hrs by SRB assay. It is filed as functional. Particulars: OVCAR-4, 48 h.
A further experiment relates to TK-10. Description: Growth inhibition of human TK10 cells after 48 hrs by SRB assay. It is filed as functional. Particulars: TK-10, 48 h.
A further experiment concerns UO-31. Description: Growth inhibition of human UO31 cells after 48 hrs by SRB assay. Particulars: UO-31, 48 h. The class given is functional.

Each structure is given as a SMILES string. Calls of active or inactive are those of the source. The calls are words filed in the database; no cut-off is given here.

Sequence of Histone deacetylase 11 (Homo sapiens) (Q96DB2 whole entry): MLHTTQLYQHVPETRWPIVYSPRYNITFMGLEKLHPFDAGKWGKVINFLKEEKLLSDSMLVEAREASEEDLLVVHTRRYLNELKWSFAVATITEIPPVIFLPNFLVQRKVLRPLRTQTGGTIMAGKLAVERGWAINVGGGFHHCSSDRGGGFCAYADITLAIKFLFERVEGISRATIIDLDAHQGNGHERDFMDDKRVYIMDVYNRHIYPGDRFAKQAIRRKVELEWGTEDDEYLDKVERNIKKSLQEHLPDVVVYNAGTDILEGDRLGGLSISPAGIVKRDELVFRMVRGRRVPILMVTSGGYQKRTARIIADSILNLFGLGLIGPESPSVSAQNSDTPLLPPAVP

For the compound `CC(C)(C)OC(=O)Nc1ccc2c(c1)C(NC(=O)Nc1cccc(C#N)c1)CC(C)(C)O2` (stereo unspecified), the IC50 in experiment [1] turned out to be 6.2 µM. In addition, in experiment [2], the inhibition result was “inactive”. In experiment [3], the inhibition result was “Dose-dependent effect”. Further, the Activity with Hs 683 [4] amounted to 0.5%. The outcome in the experiment on A2780cis and in the experiment with Hs 683 [9] was Active. Moreover, the fold change (FC) in [5] came out at 4.1; in experiment [6] it was 8.3; in [7] it was 1.6. Also, in experiment [8], the “Ratio IC50” value is reported as 6 - 14. Further, the 50% growth inhibitory concentration (GI50) is 2.57 µM in the experiment on HL-60(TB); 2 µM in the experiment with NCI-H226; 3.02 µM with NCI-H460; 4.07 µM in the experiment with KM12; 3.72 µM in the experiment with SNB-19; 4.17 µM with M14. Moreover, the GI50 in the experiment on MDA-MB-435 is 1.48 µM; with SK-MEL-5, 0.427 µM; in the experiment on OVCAR-4 it was 1.78 µM; in the experiment with TK-10 it was 5.5 µM; with UO-31, 4.27 µM.

Usually IC50 stands for the point on the concentration scale where inhibition reaches its midpoint. In general, GI50 refers to the concentration that inhibits growth by half. Lower therefore signals greater sensitivity of the cells.
